The results in this text go back to article PMC2995081 (Nucleic Acids Research, 2010).

Molecules are shown by their SMILES.

Assay [1] concerns the target GST-Mdm2 RING domain (Homo sapiens, UniProt Q00987). Briefly: ATP binding competition assay. As to conditions: for binding to Mdm2 (displacement of bound γ-32P ATP): Mdm2(400–484), Nebularine: concentration range up to 1 mM.
For assay [2], the target named is GST-Mdm2 RING domain. Briefly: ATP binding competition assay. The arrangement: species or system human. As to conditions: Mdm2(410–491) with eight lysines mutated to alanine (8 KA, Mdm2-NoLS).
A further assay addresses GST-Mdm2(400–491) (Homo sapiens, UniProt Q00987). Briefly: Isothermal titration calorimetry. The conditions noted are these: 2 mM ATP titrated into 100 nM GST-Mdm2(400–491), single-site isotherm. The class given is binding. Put shortly:
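GST-Mdm2(400–491) was expressed in E. coli BL21 (16 h induction at 25°C) and purified on glutathione-Sepharose. In assay buffer (100 mM Tris-HCl pH 7.0, 100 mM NaCl, 10 mM MgCl2, 2 mM DTT), 2 mM ATP or GTP was injected into 100 nM protein over twenty injections. Buffer-alone heat of dilution was subtracted, and data were fitted to a single-site isotherm. Four independent measurements were made.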

Sequence of GST-Mdm2(400–491) (Q00987 400-491): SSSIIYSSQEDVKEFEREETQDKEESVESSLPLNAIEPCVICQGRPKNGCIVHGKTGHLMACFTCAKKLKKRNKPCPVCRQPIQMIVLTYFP

With `Nc1ncnc2c1ncn2[C@H]1C[C@H](O)[C@@H](CO)O1` [2′ deooxyadenosine, 2′deoxyadenosine], the “binding to Mdm2 (displacement of bound γ-32P ATP)” value at GST-Mdm2 RING domain [1] is “completely abrogated the binding”. For `Nc1ncnc2c1ncn2[C@@H]1O[C@H](COP(=O)(O)OP(=O)(O)OP(=O)(O)O)[C@@H](O)[C@H]1O` [ATP, adenosine triphosphate], the “dissociation constant (Kd)” value at GST-Mdm2 RING domain [1] (GST-Mdm2(400–491), competition of γ-32P ATP) is listed as “low micromolar range”. For the same compound, the results for the Kd entry on GST-Mdm2 RING domain [2] and on GST-Mdm2(400–491) were “low micromolar range” and 4 µM, respectively. As to `Nc1nc(F)nc2c1ncn2[C@@H]1O[C@H](CO)[C@@H](O)[C@@H]1O` [F-Ara-A, Fludarabine], the “binding to Mdm2 (displacement of bound γ-32P ATP)” value on GST-Mdm2 RING domain [1] is on record as “did not bind”.

In the case of `OC[C@H]1O[C@@H](n2cnc3cncnc32)[C@H](O)[C@@H]1O` [Nebularine], the “binding to Mdm2 (displacement of bound γ-32P ATP)” value at GST-Mdm2 RING domain [1] is listed as “no binding”.
